According to ChEMBL document CHEMBL4145497, “Discovery of 2-aminothiazolyl berberine derivatives as effectively antibacterial agents toward clinically drug-resistant Gram-negative Acinetobacter baumanii” (Eur J Med Chem, 2018):
Values after ≈ are worked out from the molar mass of the structure shown. Active and inactive are the calls of the source. No cut-off for these calls is given here.

Tests used:
Staphylococcus aureus [1] = assay: Potentiation of norfloxacin-mediated antibacterial activity against methicillin-resistant Staphylococcus aureus N315 after 18 to 24 hrs by two fold dilution checkerboard method relative to control; assay type: functional
[2] = Cytotoxicity against human LO2 cells assessed as cell viability at 1.5625 to 100 ug/ml after 48 hrs by MTT assay relative to control; assay type: cell-based, L02; details: read-out: Activity
Procedure, shortened: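 Human hepatocyte LO2 cells exposed to compound across a concentration range for 48 h; viability read by colorimetric MTT assay; standard deviation from three independent experiments.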

Pseudomonas aeruginosa [3] = assay: Potentiation of norfloxacin-mediated antibacterial activity against drug-resistant Pseudomonas aeruginosa assessed as norfloxacin MIC after 18 to 24 hrs by two fold dilution checkerboard method (reference value: 1.6 umol/ml); assay type: functional
Acinetobacter baumannii [4] = assay: Bactericidal activity against drug-resistant Acinetobacter baumannii assessed as reduction in number of viable bacterial load at 8 nmol/ml with in 2 hrs by time kill assay; assay type: functional
Aspergillus flavus [5] = assay: Potency index, ratio of fluconazole MIC to compound MIC for antibacterial activity against Aspergillus flavus ATCC 204304; assay type: functional
Enterococcus faecalis [6] = assay: Potentiation of norfloxacin-mediated antibacterial activity against drug-resistant Enterococcus faecalis assessed as norfloxacin MIC after 18 to 24 hrs by two fold dilution checkerboard method (reference value: 0.8 umol/ml); assay type: functional
Cyberlindnera jadinii = assay: Antifungal activity against Candida utilis ATCC 9950 by CLSI two fold serial dilution method; assay type: functional; details: Williopsis jadinii
Pseudomonas aeruginosa [7] = assay: Synergistic antibacterial activity against drug-resistant Pseudomonas aeruginosa assessed as FIC index in presence of norfloxacin by two fold dilution checkerboard method; assay type: functional
Acinetobacter baumannii [8] = assay: Antibacterial activity against drug-resistant Acinetobacter baumannii at 0.7 ug/ml measured 12 hrs post 10 serial passages; assay type: functional, organism-based
DNA [9] = assay: Inhibition of neutral red binding to drug-resistant Acinetobacter baumanii DNA up to 2.5 10^-5mol/L by UV-vis spectroscopic analysis; assay type: nucleic-acid assay; details: Acinetobacter baumannii
Procedure, shortened: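 Neutral red competition with genomic DNA from drug-resistant A. baumanii, extracted by spin column after proteinase K lysis. UV-vis absorbance near 460 nm was followed as compound concentration increased in the neutral red–DNA system.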

Acinetobacter baumannii [10] = assay: Antibacterial activity against drug-resistant Acinetobacter baumannii after 18 to 24 hrs in presence of norfloxacin by two fold dilution checkerboard method; assay type: functional
Enterococcus faecalis [11] = assay: Additive antibacterial activity against drug-resistant Enterococcus faecalis assessed as FIC index in presence of norfloxacin by two fold dilution checkerboard method; assay type: functional
Staphylococcus aureus [12] = assay: Synergistic antibacterial activity against methicillin-resistant Staphylococcus aureus N315 assessed as FIC index in presence of norfloxacin by two fold dilution checkerboard method; assay type: functional
Klebsiella pneumoniae [13] = assay: Synergistic antibacterial activity against drug-resistant Klebsiella pneumoniae assessed as FIC index in presence of norfloxacin by two fold dilution checkerboard method; assay type: functional
Bacillus subtilis = assay: Antibacterial activity against Bacillus subtilis ATCC 21216 after 18 to 24 hrs by CLSI two fold serial dilution method; assay type: functional
Staphylococcus aureus [14] = assay: Antibacterial activity against Staphylococcus aureus ATCC 25923 after 18 to 24 hrs by CLSI two fold serial dilution method; assay type: functional
Aspergillus flavus [15] = assay: Antifungal activity against Aspergillus flavus ATCC 204304 by CLSI two fold serial dilution method; assay type: functional
Acinetobacter baumannii [16] = assay: Potentiation of norfloxacin-mediated antibacterial activity against drug-resistant Acinetobacter baumannii assessed as norfloxacin MIC after 18 to 24 hrs by two fold dilution checkerboard method (reference value: 0.8 umol/ml); assay type: functional
Klebsiella pneumoniae [17] = assay: Antibacterial activity against drug-resistant Klebsiella pneumoniae after 18 to 24 hrs in presence of norfloxacin by two fold dilution checkerboard method; assay type: functional
Acinetobacter baumannii [18] = assay: Synergistic antibacterial activity against drug-resistant Acinetobacter baumannii assessed as FIC index in presence of norfloxacin by two fold dilution checkerboard method; assay type: functional
Escherichia coli [19] = assay: Antibacterial activity against drug-resistant Escherichia coli after 18 to 24 hrs in presence of norfloxacin by two fold dilution checkerboard method; assay type: functional
Staphylococcus aureus [20] = assay: Ratio of MIC for methicillin-resistant Staphylococcus aureus N315 in absence of norfloxacin to MIC for methicillin-resistant Staphylococcus aureus N315 in presence of norfloxacin; assay type: functional
Saccharomyces cerevisiae = assay: Antifungal activity against Saccharomyces cerevisiae ATCC 9763 by CLSI two fold serial dilution method; assay type: functional
DNA [21] = assay: Induction of drug-resistant Acinetobacter baumanii DNA cleavage at 50 uM after 6 hrs by ethidium bromide staining based agarose gel electrophoresis method; assay type: nucleic-acid assay; details: Acinetobacter baumannii
Procedure, shortened: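 Spin-column-isolated genomic DNA from drug-resistant A. baumanii (1.31×10^-6 mol/L) was incubated with compound (50 μM) in 50 mM Tris-HCl/50 mM NaCl, pH 7.4, at 37 °C for 6 h. Agarose gel electrophoresis was run against DNA-alone and DNA-plus-buffer lanes.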

Pseudomonas aeruginosa [22] = assay: Antibacterial activity against drug-resistant Pseudomonas aeruginosa after 18 to 24 hrs in presence of norfloxacin by two fold dilution checkerboard method; assay type: functional
Pseudomonas aeruginosa [23] = assay: Antibacterial activity against Pseudomonas aeruginosa ATCC 27853 after 18 to 24 hrs by CLSI two fold serial dilution method; assay type: functional
DNA [24] = assay: Binding affinity to drug-resistant Acinetobacter baumanii DNA by UV-vis spectroscopic analysis; assay type: nucleic-acid assay; details: Acinetobacter baumannii
Procedure, shortened: (§1)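 Genomic DNA was isolated from drug-resistant A. baumanii by spin-column extraction after proteinase K lysis at 70 °C. DNA concentration was taken from A260 using ε260 = 6600 L·mol−1·cm−1, expressed as phosphate molarity, and purity was checked by A260/A280 and gel. UV-vis spectra were recorded at a fixed DNA concentration of 8.12×10^-4 mol/L with increasing compound.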

Acinetobacter baumannii [25] = assay: Induction of membrane permeabilization in drug-resistant Acinetobacter baumannii at 0.024 umol/ml incubated for 1 hr measured up to 120 mins by propidium iodide staining-based fluorescence spectra analysis; assay type: functional, organism-based
Enterococcus faecalis [26] = assay: Antibacterial activity against drug-resistant Enterococcus faecalis after 18 to 24 hrs in presence of norfloxacin by two fold dilution checkerboard method; assay type: functional
Staphylococcus aureus [27] = assay: Potentiation of norfloxacin-mediated antibacterial activity against methicillin-resistant Staphylococcus aureus N315 assessed as norfloxacin MIC after 18 to 24 hrs by two fold dilution checkerboard method (reference value: 0.03 umol/ml); assay type: functional
Staphylococcus aureus [28] = assay: Antibacterial activity against methicillin-resistant Staphylococcus aureus N315 after 18 to 24 hrs by CLSI two fold serial dilution method; assay type: functional
[29] = Aqueous solubility of the compound in phosphate buffer at pH 7.4 after 3 hrs by UV detection assay; assay type: physicochemical
Procedure, shortened: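 Water solubility measured at physiological pH, with berberine as the control.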

Escherichia coli [30] = assay: Synergistic antibacterial activity against drug-resistant Escherichia coli assessed as FIC index in presence of norfloxacin by two fold dilution checkerboard method; assay type: functional
Klebsiella pneumoniae [31] = assay: Potentiation of norfloxacin-mediated antibacterial activity against drug-resistant Klebsiella pneumoniae assessed as norfloxacin MIC after 18 to 24 hrs by two fold dilution checkerboard method (reference value: 0.8 umol/ml); assay type: functional
Pichia norvegensis = assay: Antifungal activity against Candida mycoderma ATCC 96918 by CLSI two fold serial dilution method; assay type: functional
Escherichia coli [32] = assay: Antibacterial activity against Escherichia coli DH52 after 18 to 24 hrs by CLSI two fold serial dilution method; assay type: functional
DNA [33] = assay: Binding affinity to drug-resistant Acinetobacter baumanii DNA assessed as hyperchromic effect up to 2.5 10^-5mol/L by UV-vis spectroscopic analysis; assay type: nucleic-acid assay; details: Acinetobacter baumannii; procedure, shortened: as §1
Micrococcus luteus = assay: Antibacterial activity against Micrococcus luteus ATCC 4698 after 18 to 24 hrs by CLSI two fold serial dilution method; assay type: functional
Candida albicans = assay: Antifungal activity against Candida albicans ATCC 76615 by CLSI two fold serial dilution method; assay type: functional
Escherichia coli [34] = assay: Potentiation of norfloxacin-mediated antibacterial activity against drug-resistant Escherichia coli assessed as norfloxacin MIC after 18 to 24 hrs by two fold dilution checkerboard method (reference value: 1.6 umol/ml); assay type: functional
Staphylococcus aureus [35] = assay: Antibacterial activity against methicillin-resistant Staphylococcus aureus N315 after 18 to 24 hrs in presence of norfloxacin by two fold dilution checkerboard method; assay type: functional
Candida parapsilosis = assay: Antifungal activity against Candida parapsilosis ATCC 22019 by CLSI two fold serial dilution method; assay type: functional; details: Lodderomyces parapsilosis
Klebsiella pneumoniae [36] = assay: Antibacterial activity against drug-resistant Klebsiella pneumoniae after 18 to 24 hrs by CLSI two fold serial dilution method; assay type: functional
Pseudomonas aeruginosa [37] = assay: Antibacterial activity against drug-resistant Pseudomonas aeruginosa after 18 to 24 hrs by CLSI two fold serial dilution method; assay type: functional
Acinetobacter baumannii [38] = assay: Antibacterial activity against drug-resistant Acinetobacter baumannii after 18 to 24 hrs by CLSI two fold serial dilution method; assay type: functional
[39] = Oral bioavailability in ICR mouse at 10.4 to 83.2 mg/kg after 60 mins by HPLC method; assay type: ADME, organism-based; details: in vivo
Escherichia coli [40] = assay: Antibacterial activity against drug-resistant Escherichia coli after 18 to 24 hrs by CLSI two fold serial dilution method; assay type: functional
Enterococcus faecalis [41] = assay: Antibacterial activity against drug-resistant Enterococcus faecalis after 18 to 24 hrs by CLSI two fold serial dilution method; assay type: functional

Structure (SMILES): CCCCCCOc1c(OC)cc(/C=N/Nc2nccs2)c2c1CN1CCc3cc4c(cc3C1C2)OCO4 (stereo not given)
- fold change (FC) (Staphylococcus aureus [1]): 4
- viability at 48 h [2]: > 70.7%
- MIC (Pseudomonas aeruginosa [3]): 50 µM
- Activity (Acinetobacter baumannii [4]): >3 deltalog10CFU/ml
- Ratio (Aspergillus flavus [5]): 14
- MIC (Enterococcus faecalis [6]): 50 µM
- MIC (Cyberlindnera jadinii): 120 µM (≈ 64.2 µg/mL)
- fractional inhibitory concentration index (FICI) (Pseudomonas aeruginosa [7]): 0.45
- Activity (Acinetobacter baumannii [8]): Active
- inhibition (DNA [9]): Active
- MIC (Acinetobacter baumannii [10]): 0.5 µM
- fractional inhibitory concentration index (FICI) (Enterococcus faecalis [11]): 0.56
- fractional inhibitory concentration index (FICI) (Staphylococcus aureus [12]): 0.5
- fractional inhibitory concentration index (FICI) (Klebsiella pneumoniae [13]): 0.38
- MIC (Bacillus subtilis): 120 µM (≈ 64.2 µg/mL)
- MIC (Staphylococcus aureus [14]): 30 µM (≈ 16 µg/mL)
- MIC (Aspergillus flavus [15]): 60 µM (≈ 32.1 µg/mL)
- MIC (Acinetobacter baumannii [16]): 50 µM
- MIC (Klebsiella pneumoniae [17]): 30 µM
- fractional inhibitory concentration index (FICI) (Acinetobacter baumannii [18]): 0.31
- MIC (Escherichia coli [19]): 30 µM
- Ratio (Staphylococcus aureus [20]): 4
- MIC (Saccharomyces cerevisiae): 60 µM (≈ 32.1 µg/mL)
- Activity (DNA [21]): Active
- MIC (Pseudomonas aeruginosa [22]): 25 µM
- MIC (Pseudomonas aeruginosa [23]): 60 µM (≈ 32.1 µg/mL)
- K (DNA [24]): 2.54 ×10³ L/mol
- Activity (Acinetobacter baumannii [25]): Active
- MIC (Enterococcus faecalis [26]): 15 µM
- MIC (Staphylococcus aureus [27]): 6 µM
- MIC (Staphylococcus aureus [28]): 7 to 30 µM (≈ 3.74 to 16 µg/mL)
- solubility at 3 h [29]: 1420 µg/mL (≈ 2660 µM)
- fractional inhibitory concentration index (FICI) (Escherichia coli [30]): 0.31
- MIC (Klebsiella pneumoniae [31]): 100 µM
- MIC (Pichia norvegensis): 30 µM (≈ 16 µg/mL)
- MIC (Escherichia coli [32]): 60 µM (≈ 32.1 µg/mL)
- Activity (DNA [33]): Active
- MIC (Micrococcus luteus): 60 µM (≈ 32.1 µg/mL)
- MIC (Candida albicans): 30 µM (≈ 16 µg/mL)
- MIC (Escherichia coli [34]): 100 µM
- MIC (Staphylococcus aureus [35]): 7 µM
- MIC (Candida parapsilosis): 4 µM (≈ 2.14 µg/mL)

Structure (SMILES): COc1ccc2cc3[n+](cc2c1OC)CCc1cc2c(cc1-3)OCO2 [BERBERINE]
- MIC (Klebsiella pneumoniae [36]): 1380 µM
- MIC (Pseudomonas aeruginosa [37]): 1380 µM
- MIC (Acinetobacter baumannii [38]): 1380 µM
- bioavailability [39]: < 1%
- MIC (Bacillus subtilis): 690 to 1380 µM
- MIC (Staphylococcus aureus [14]): 340 µM
- MIC (Pseudomonas aeruginosa [23]): 690 µM
- MIC (Staphylococcus aureus [28]): 1380 µM
- MIC (Escherichia coli [40]): 1380 µM
- MIC (Enterococcus faecalis [41]): 1380 µM
- solubility at 3 h [29]: 86 µg/mL
- MIC (Escherichia coli [32]): 690 to 1380 µM
- MIC (Micrococcus luteus): 690 to 1380 µM
